According to ChEMBL document CHEMBL5154939, “Improved Binding Affinity and Pharmacokinetics Enable Sustained Degradation of BCL6 In Vivo” (J Med Chem, 2022):
Values after ≈ are worked out from the molar mass of the structure shown. Active and inactive are the calls of the source. The calls are words filed in the database; no cut-off is given here.

Experiments:
[1] = biological target: T1, B-cell lymphoma 6 protein (Homo sapiens, UniProt P41182); experiment: Degradation of BCL6 in human OCI-Ly1 cells incubated for 2 hrs by MSD assay; assay type: cell-based
How it was run: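 Lysates were read by MSD sandwich immunoassay (goat capture, rabbit detection anti-BCL6, electrochemiluminescence). Signal was normalised to DMSO (high) and a reference degrader control at 2 μM (low). DC50 came from a four-parameter logistic fit, with Dmax reported.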

[2] = Clearance in BALB/c mouse at 1 mg/kg, iv or 5 mg/kg, po measured after 6 hrs post-dose by ESI-LCMS/MS based UPLC analysis relative to hepatic blood flow; assay type: ADME, organism-based; settings: in vivo
[3] = Cmax in BALB/c mouse at 1 mg/kg, iv or 5 mg/kg, po measured after 6 hrs post-dose by ESI-LCMS/MS based UPLC analysis; assay type: ADME, organism-based; design: time 6 hrs, dose 5 mg/kg, route po; settings: in vivo
[4] = Passive membrane permeability of compound in phosphate buffered saline at pH 7.4 at 10 uM incubated for 16 hrs by PAMPA assay based TQ-S LC-MS/MS analysis; assay type: ADME; settings: read-out: permeability
How it was run: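 PAMPA with a 2% phosphatidylcholine-in-dodecane membrane. Compound at 10 µM in PBS pH 7.4 containing 1% BSA was incubated 16 h at 30 °C. Supernatants were diluted and quantified by LC-MS/MS.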

[5] = Kinetic aqueous solubility of the compound in 1% DMSO/PBS at pH 7.4 incubated for 2 hrs by UV-vis detection based HPLC analysis; assay type: physicochemical; settings: PBS with 1% DMSO, read-out: Kinetic_solubility
How it was run: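 A 10 mM DMSO stock was diluted into PBS pH 7.4 to 100 µM final with 1% DMSO, shaken 2 h at 20 °C and centrifuged. The supernatant was mixed with DMSO and measured by HPLC-UV on a 5 min water:methanol gradient with 0.1% formic acid at 30 °C, against an external standard from the same stock.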

[6] = biological target: T1, B-cell lymphoma 6 protein
[7] = Toxicity in SCID mouse xenografted with human HT cells assessed as body weight loss at 50 mg/kg, po bid measured upto 22 days; assay type: organism-based; settings: in vivo, 528 h, time < 22 day
How it was run: (§1)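 HT cells grown in RPMI-1640 with 10% FBS, kept at 0.5-2 × 10^6 cells/mL. For implantation, 10^7 cells per 200 µL in serum-free RPMI plus an equal volume of Matrigel were injected subcutaneously at a single site in female SCID mice. At day 20, tumours of 0.4-0.6 cm³ were chosen, n=10 per group. Oral dosing at 50 mg/kg or vehicle was given every 12 h for 22 days (DMSO/Kolliphor HS15/PEG400/aqueous HPMC, 0.2 mL per 20 g).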

HT [8] = experiment: Downregulation of BCL6 levels in human HT cells xenografted in SCID mouse at 50 mg/kg, po bid measured for 4 to 12 hrs post-dose by capillary electrophoresis method; assay type: functional, organism-based; settings: time lower 4.0 hrs, time upper […]
How it was run: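 Female SCID mice bearing subcutaneous HT xenografts (10^7 cells with Matrigel) were dosed orally at 50 mg/kg BID, every 12 h, for 22 days; vehicle was DMSO/Kolliphor HS15/PEG400/1.25% HPMC. Tumours were taken 4 and 12 h after the final dose, snap-frozen and bead-homogenised in Tris/Triton lysis buffer. Lysates at 0.0875 mg/ml were run on Wes capillary electrophoresis, with BCL6 normalised to GAPDH.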

HT [9] = experiment: Antitumor activity against human HT cells xenografted in SCID mouse assessed as reduction in tumor growth at 50 mg/kg, po bid measured upto 22 days; assay type: functional, organism-based; settings: time <= 22.0 day; how it was run: as §1
[10] = Toxicity in SCID mouse xenografted with human OCI-Ly1 cells assessed as noticeable adverse effects at 50 mg/kg, po measured for 12 to 24 hrs; assay type: organism-based; settings: in vivo, time 12-24 hrs
How it was run: (§2)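 Female SCID mice with subcutaneous OCI-Ly1 xenografts (1.5×10^7 cells in serum-free IMDM/Matrigel; tumours 0.4-0.6 cm³ at day 20) received one oral dose of 50 mg/kg or vehicle (DMSO/Kolliphor HS15/PEG400/HPMC). Groups of n=3 were sampled at 12, 16 and 24 h. Tumour lysates were analysed by Wes capillary electrophoresis, with BCL6 normalised to GAPDH.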

OCI-Ly1 = experiment: Downregulation of BCL6 levels in human OCI-Ly1 cells xenografted in SCID mouse at 50 mg/kg, po measured for 12 to 24 hrs by capillary electrophoresis method; assay type: functional, organism-based; settings: time lower […], time upper 24.0 hrs; how it was run: as §2
[11] = Toxicity in BALB/c mouse at 1 mg/kg, iv or 5 mg/kg, po measured upto 24 hrs post-dose; assay type: organism-based; settings: in vivo

Row | Compound | EC50 [1] [nM] | other results
1 | C[C@H]1CCCN(c2ncc(Cl)c(Nc3ccc4c(c3)c3c(c(=O)n4C)OCC(F)(F)[C@H](C4CC4)N3)n2)C1 | 6.3 | 
2 | Cn1c(=O)c2c(c3cc(Nc4nc(N5CCC(F)(F)[C@H](CO)C5)ncc4Cl)ccc31)N[C@@H](C1CC1)C(F)(F)CO2 | > 2000 | 
3 | C[C@H]1C[C@@H](O)CN(c2ncc(Cl)c(Nc3ccc4c(c3)n(CCC(C)(C)O)c(=O)n4C)n2)C1 (relative stereo) | 35 | 
4 | Cn1c(=O)n(CCC(C)(C)O)c2cc(Nc3nc(N4CCC(F)(F)C(O)C4)ncc3Cl)ccc21 (racemic) | 276 | 
5 | C[C@@H]1CN(c2ncc(Cl)c(Nc3ccc4c(c3)n(CCC(C)(C)O)c(=O)n4C)n2)C[C@H](C)C1(F)F |  | CLH [2]: 22%; Cmax [3]: 1580 nM; Papp at 16 h, 10 µM [4]: 33 ×10⁻⁶ cm/s
6 | CC(=O)N[C@@H]1C[C@H](C)CN(c2ncc(Cl)c(Nc3ccc4c(c3)c3c(c(=O)n4C)OCC(F)(F)[C@H](C4CC4)N3)n2)C1 | 2.2 | 
7 | Cn1c(=O)c2c(c3cc(Nc4nc(N5CCC(F)(F)[C@@H](CO)C5)ncc4Cl)ccc31)N[C@@H](C1CC1)C(F)(F)CO2 | 2.7 | solubility kinetic at 2 h [5]: 13 µM (≈ 7.58 µg/mL); Papp at 16 h, 10 µM [4]: 21 ×10⁻⁶ cm/s
8 | C[C@@H]1C[C@@H](O)CN(c2ncc(Cl)c(Nc3ccc4c(c3)c3c(c(=O)n4C)OCC(F)(F)[C@H](C4CC4)N3)n2)C1 | > 2000 | 
9 | Cn1c(=O)c2c(c3cc(Nc4nc(N5CCC(F)(F)[C@@H](O)C5)ncc4Cl)ccc31)N[C@@H](C1CC1)C(F)(F)CO2 | 7.1 | 
10 | C[C@@H]1C[C@H](O)CN(c2ncc(Cl)c(Nc3ccc4c(c3)c3c(c(=O)n4C)OCC(F)(F)[C@H](C4CC4)N3)n2)C1 | > 2000 | EC50 [6]: > 2000 nM; Papp at 16 h, 10 µM [4]: 16 ×10⁻⁶ cm/s
11 | C[C@@H]1C[C@H](N(C)C)CN(c2ncc(Cl)c(Nc3ccc4c(c3)c3c(c(=O)n4C)OCC(F)(F)[C@H](C4CC4)N3)n2)C1 | > 2000 | 
12 | C[C@@H]1CCCN(c2ncc(Cl)c(Nc3ccc4c(c3)c3c(c(=O)n4C)OCC(F)(F)[C@H](C4CC4)N3)n2)C1 | 32.6 | 
13 | C[C@H]1C[C@@H](O)CN(c2ncc(Cl)c(Nc3ccc4c(c3)c3c(c(=O)n4C)OCC(F)(F)[C@H](C4CC4)N3)n2)C1 | 0.7 | Activity [7]: Non-Toxic; Activity (HT [8]): Active; CLH [2]: 6%; Activity (HT [9]): Active; EC50 [6]: 1 nM; Cmax [3]: 3950 nM; Activity [10]: Non-Toxic; Activity (OCI-Ly1): Active; Activity [11]: Non-Toxic
14 | Cn1c(=O)c2c(c3cc(Nc4nc(N5CCC(F)(F)[C@H](O)C5)ncc4Cl)ccc31)N[C@@H](C1CC1)C(F)(F)CO2 | > 2000 | 
15 | C[C@H]1C[C@@H](N(C)C)CN(c2ncc(Cl)c(Nc3ccc4c(c3)c3c(c(=O)n4C)OCC(F)(F)[C@H](C4CC4)N3)n2)C1 | 9.8 | 
16 | C[C@H]1C[C@H](O)CN(c2ncc(Cl)c(Nc3ccc4c(c3)c3c(c(=O)n4C)OCC(F)(F)[C@H](C4CC4)N3)n2)C1 | > 2000 | 
17 | CC(=O)N[C@H]1C[C@@H](C)CN(c2ncc(Cl)c(Nc3ccc4c(c3)c3c(c(=O)n4C)OCC(F)(F)[C@H](C4CC4)N3)n2)C1 | > 2000 | 
18 | Cn1c(=O)c2c(c3cc(Nc4nc(N5CCC[C@@H](O)C5)ncc4Cl)ccc31)N[C@@H](C1CC1)C(F)(F)CO2 | > 2000 | 
19 | Cn1c(=O)c2c(c3cc(Nc4nc(N5CCC[C@H](O)C5)ncc4Cl)ccc31)N[C@@H](C1CC1)C(F)(F)CO2 | > 2000 | 
